Reference: ChEMBL document CHEMBL1145132, “N-hydroxy-3-phenyl-2-propenamides as novel inhibitors of human histone deacetylase with in vivo antitumor activity: discovery of (2E)-N-hydroxy-3-[4-[[(2-hydroxyethyl)[2-(1H-indol-3-yl)ethyl]amino]methyl]phenyl]-2-propenamide (NVP-LAQ824)” (J Med Chem, 2003)
“And” between values parts separate entries of the source, which are not always exact repeats. Identical values can stand only once.

Tests used:
NCI-H1299 = test: Inhibitory activity against H1299 human lung carcinoma cell growth; format: functional, cell-based
HCT-116 = test: Inhibitory activity against HCT116 human colon cell growth; format: functional, cell-based
Histone deacetylase = test: Inhibitory activity against histone deacetylase (HDAC) enzyme obtained from H1299 human lung carcinoma cell lysates
Mus musculus [1] = test: Compound was tested in vivo for efficacy in athymic mice bearing HCT116 subcutaneous tumor xenografts at a dose of 30 mg/kg and change in the body weight of the mouse was evaluated; format: functional
How it was run: (§1)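 Female outbred athymic nu/nu mice, ≈10⁶ HCT116 cells injected sc in right axillary region under anesthesia; treatment began when tumors ≈100 mm³ (day 13 post-implant), groups of eight balanced on tumor volume. Compound given iv as lactate salt in 10% DMSO/D5W, qd 5×/week for 15 doses. Individual body weights recorded once weekly; % change from start reported.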

Mus musculus [2] = test: Compound was tested in vivo for maximum tolerated dose (MTD) that resulted in no deaths when administered intravenously for five days; format: functional
How it was run: (§2)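 Athymic mice, four per group, dosed iv once daily for five consecutive days, up to a maximum of 200 mg/kg/day. Compound given as the lactate salt in 10% DMSO in 5% dextrose/water (final DMSO 10%). MTD taken as the highest dose that caused no deaths.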

Mus musculus [3] = test: Ratio of the change in tumor volume of treated animals to the change in tumor volume of control animals at a dose of 30 mg/kg; format: functional
How it was run: (§3)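 HCT116 sc xenografts (≈10⁶ cells) in female athymic nude mice, eight per group, treated from ≈100 mm³ tumors with iv lactate salt in 10% DMSO/D5W qd 5×/week for 10 or 15 doses. Tumors measured weekly; % T/C = change in treated tumor volume over change in vehicle-control tumor volume; one-tailed Student's t-test.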

Mus musculus [4] = test: Compound was tested for efficacy in athymic mice bearing HCT116 subcutaneous tumor xenografts at a dose of 50 mg/kg and change in the body weight of the mouse was evaluated; format: functional; how it was run: as §1
Mus musculus [5] = test: Compound was tested for maximum tolerated dose (MTD) that resulted in no deaths when administered intravenously for five days; format: functional; how it was run: as §2
Mus musculus [6] = test: Ratio of the change in tumor volume of treated animals to the change in tumor volume of control animals at a dose of 50 mg/kg; format: functional; how it was run: as §3
Mus musculus [7] = test: Compound was tested in vivo for efficacy in athymic mice bearing HCT116 subcutaneous tumor xenografts at a dose of 20 mg/kg and change in the body weight of the mouse was evaluated; format: functional; how it was run: as §1
Mus musculus [8] = test: Ratio of the change in tumor volume of treated animals to the change in tumor volume of control animals at a dose of 20 mg/kg; format: functional; how it was run: as §3
Mus musculus [9] = test: Compound was tested for efficacy in athymic mice bearing HCT116 subcutaneous tumor xenografts at a dose of 10 mg/kg and change in the body weight of the mouse was evaluated; format: functional; how it was run: as §1
Mus musculus [10] = test: Ratio of the change in tumor volume of treated animals to the change in tumor volume of control animals at a dose of 10 mg/kg; format: functional; how it was run: as §3
Mus musculus [11] = test: Compound was tested for efficacy in athymic mice bearing HCT116 subcutaneous tumor xenografts at a dose of 45 mg/kg and change in the body weight of the mouse was evaluated; format: functional
Mus musculus [12] = test: Ratio of the change in tumor volume of treated animals to the change in tumor volume of control animals at a dose of 45 mg/kg; format: functional; how it was run: as §3
Mus musculus [13] = test: Compound was tested for efficacy in athymic mice bearing HCT116 subcutaneous tumor xenografts at a dose of 75 mg/kg and change in the body weight of the mouse was evaluated; format: functional
Mus musculus [14] = test: Ratio of the change in tumor volume of treated animals to the change in tumor volume of control animals at a dose of 75 mg/kg; format: functional; how it was run: as §3
Mus musculus [15] = test: Compound was tested in vivo for efficacy in athymic mice bearing HCT116 subcutaneous tumor xenografts at a dose of 40 mg/kg and change in the body weight of the mouse was evaluated; format: functional; how it was run: as §1
Mus musculus [16] = test: Ratio of the change in tumor volume of treated animals to the change in tumor volume of control animals at a dose of 40 mg/kg; format: functional; how it was run: as §3
Mus musculus [17] = test: Compound was tested for efficacy in athymic mice bearing HCT116 subcutaneous tumor xenografts at a dose of 100 mg/kg and change in the body weight of the mouse was evaluated; format: functional; how it was run: as §1
Mus musculus [18] = test: Compound was tested in vivo for efficacy in athymic mice bearing HCT116 subcutaneous tumor xenografts at a dose of 100 mg/kg and change in the body weight of the mouse was evaluated; format: functional; conditions: route intravenous; how it was run: as §1
Mus musculus [19] = test: Compound was tested in vivo for efficacy in athymic mice bearing HCT116 subcutaneous tumor xenografts at a dose of 25 mg/kg and change in the body weight of the mouse was evaluated; format: functional
Mus musculus [20] = test: Compound was tested in vivo for efficacy in athymic mice bearing HCT116 subcutaneous tumor xenografts at a dose of 50 mg/kg and change in the body weight of the mouse was evaluated; format: functional; conditions: route intravenous; how it was run: as §1
Mus musculus [21] = test: Compound was tested in vivo for efficacy in A549 human lung carcinoma xenograft model at a dose of 10 mg/kg and change in the body weight of the mouse was evaluated; format: functional
How it was run: (§4)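 Female outbred athymic nu/nu mice, ≈10⁷ A549 cells injected sc in right axillary region; treatment began ≈20 days post-implant at tumors ≈100 mm³, eight mice per group balanced on tumor volume. Dosing iv as lactate salt in 10% DMSO/D5W, qd 5×/week for 15 doses. Body weights recorded once weekly; % change reported.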

Mus musculus [22] = test: Compound was tested in vivo for efficacy in A549 human lung carcinoma xenograft model at a dose of 100 mg/kg and change in the body weight of the mouse was evaluated; format: functional; how it was run: as §4
Mus musculus [23] = test: Compound was tested in vivo for efficacy in A549 human lung carcinoma xenograft model at a dose of 25 mg/kg and change in the body weight of the mouse was evaluated; format: functional; how it was run: as §4
Mus musculus [24] = test: Compound was tested in vivo for efficacy in A549 human lung carcinoma xenograft model at a dose of 50 mg/kg and change in the body weight of the mouse was evaluated; format: functional; how it was run: as §4
Mus musculus [25] = test: Compound was tested in vivo for efficacy in athymic mice bearing HCT116 subcutaneous tumor xenografts at a dose of 10 mg/kg and change in the body weight of the mouse was evaluated; format: functional; conditions: route intravenous; how it was run: as §1
Mus musculus [26] = test: Ratio of the change in tumor volume of treated animals to the change in tumor volume of control animals at a dose of 50 mg/kg (A549 human lung carcinoma xenograft study); format: functional
How it was run: (§5)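 A549 sc xenografts (≈10⁷ cells) in female athymic nude mice, eight per group, dosed from ≈100 mm³ tumors (day 20) iv as lactate salt in 10% DMSO/D5W qd 5×/week for 15 doses. Weekly tumor measurement; % T/C = treated over vehicle-control change in tumor volume; one-tailed Student's t-test.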

Mus musculus [27] = test: Ratio of the change in tumor volume of treated animals to the change in tumor volume of control animals at a dose of 10 mg/kg (A549 human lung carcinoma xenograft study); format: functional; how it was run: as §5
Mus musculus [28] = test: Ratio of the change in tumor volume of treated animals to the change in tumor volume of control animals at a dose of 100 mg/kg; format: functional; conditions: 100 mg/kg; how it was run: as §3
Mus musculus [29] = test: Ratio of the change in tumor volume of treated animals to the change in tumor volume of control animals at a dose of 100 mg/kg (A549 human lung carcinoma xenograft study); format: functional; how it was run: as §5
Mus musculus [30] = test: Ratio of the change in tumor volume of treated animals to the change in tumor volume of control animals at a dose of 25 mg/kg; format: functional; how it was run: as §3
Mus musculus [31] = test: Ratio of the change in tumor volume of treated animals to the change in tumor volume of control animals at a dose of 25 mg/kg (A549 human lung carcinoma xenograft study); format: functional; how it was run: as §5

## O=C(/C=C/c1ccc(CNCCc2cnc3ccccc3c2)cc1)NO
NCI-H1299
  IC50: 500 nM
HCT-116
  IC50: 40 nM
Histone deacetylase
  IC50: 67 nM
Mus musculus [1]
  Body weight change: -5.4%
Mus musculus [2]
  MTD: 30 mg/kg
Mus musculus [3]
  T/C: 77%

## O=C(/C=C/c1ccc(CNCCc2c[nH]c3ccc(OCc4ccccc4)cc23)cc1)NO
NCI-H1299
  IC50: 65 nM
HCT-116
  IC50: 40 nM
Mus musculus [4]
  Body weight change: -3%
Mus musculus [5]
  MTD: 50 mg/kg
Mus musculus [6]
  T/C: 45%

## O=C(/C=C/c1ccc(CNCCc2cn(CC3CC3)c3ccccc23)cc1)NO
NCI-H1299
  IC50: 250 nM
HCT-116
  IC50: 30 nM
Histone deacetylase
  IC50: 84 nM
Mus musculus [7]
  Body weight change: -0.9%
Mus musculus [2]
  MTD: 20 mg/kg
Mus musculus [8]
  T/C: 81%

## O=C(/C=C/c1ccc(CNCCn2c3ccccc3c3ccccc32)cc1)NO
NCI-H1299
  IC50: 100 nM
HCT-116
  IC50: 10 nM
Histone deacetylase
  IC50: 66 nM
Mus musculus [9]
  Body weight change: -3.7%
Mus musculus [5]
  MTD: 10 mg/kg
Mus musculus [10]
  T/C: 85%

## O=C(/C=C/c1ccc(CNCCCc2ccccc2)cc1)NO
NCI-H1299
  IC50: 800 nM
HCT-116
  IC50: 50 nM
Histone deacetylase
  IC50: 150 nM
Mus musculus [11]
  Body weight change: -3.1%
Mus musculus [5]
  MTD: 45 mg/kg
Mus musculus [12]
  T/C: 86%

## Cn1cc(CCNCc2ccc(/C=C/C(=O)NO)cc2)c2ccccc21
NCI-H1299
  IC50: 170 nM
HCT-116
  IC50: 10 nM
Histone deacetylase
  IC50: 23 nM
Mus musculus [13]
  Body weight change: -3.2%
Mus musculus [14]
  T/C: 15%
Mus musculus [5]
  MTD: 75 mg/kg

## O=C(/C=C/c1ccc(CN(CCc2c[nH]c3ccccc23)C2CCOCC2)cc1)NO
NCI-H1299
  IC50: 40 nM
HCT-116
  IC50: 6 nM
Histone deacetylase
  IC50: 10 nM
Mus musculus [15]
  Body weight change: 0.1%
Mus musculus [2]
  MTD: 40 mg/kg
Mus musculus [16]
  T/C: 32%

## O=C(/C=C/c1ccc(CN(CCO)CCc2c[nH]c3ccccc23)cc1)NO [DACINOSTAT]
NCI-H1299
  IC50: 150 nM
HCT-116
  IC50: 10 nM
Mus musculus [17]
  Body weight change: -0.9%
Mus musculus [18]
  Body weight change: 1.4%
Mus musculus [19]
  Body weight change: 0%
Mus musculus [20]
  Body weight change: 2.3%
Mus musculus [21]
  Body weight change: 1.3%
Mus musculus [22]
  Body weight change: 0.4%
Mus musculus [23]
  Body weight change: -0.9%
Mus musculus [24]
  Body weight change: -0.4%
Mus musculus [25]
  Body weight change: 2.7%
Mus musculus [26]
  T/C: 15%
Mus musculus [5]
  MTD: >200 mg/kg
Mus musculus [10]
  T/C: 55%
Mus musculus [27]
  T/C: 32%
Mus musculus [28]
  T/C: 12% and 20%
Mus musculus [29]
  T/C: 7%
Mus musculus [30]
  T/C: 38%
Mus musculus [31]
  T/C: 20%
Mus musculus [6]
  T/C: 27%
